Assay [1] relates to Candida albicans. Description: Fungicidal activity against Candida albicans CAI4 in presence of 10 mM ascorbic acid. The assay is classed as functional. An outline of the steps: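 Overnight C. albicans culture diluted 1/400 in PBS, exposed to compound or DMSO with 10 mM ascorbic acid for 0 h and 5 h at 37°C. CFU counted on YPD agar after 2 days at 30°C. MFC defined as minimal concentration leaving under 1% survival versus DMSO control.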

Another assay concerns Nakaseomyces glabratus. Description: Fungicidal activity against Candida glabrata BG2. The assay is classed as functional. An outline of the steps:
(§1)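 Overnight cultures diluted 1/400 in PBS, exposed to compound or DMSO without ascorbic acid for 0 h and 5 h at 37°C. Survivors counted as CFU on YPD agar after 2 days at 30°C. MFC taken as lowest concentration giving under 1% survival relative to DMSO control.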

Assay [2] concerns Candida albicans. Description: Induction of endogenous ROS accumulation in Candida albicans CAI4 after 3 hrs by 2',7'-dichlorofluorescein diacetate staining. The assay is classed as functional, organism-based. An outline of the steps:
(§2)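 Log-phase cells suspended in PBS and pre-incubated with compounds for 3 h at 37°C. Cells then washed in PBS and incubated with 2',7'-dichlorofluorescein diacetate for 3 h at 37°C. Cellular fluorescence read by fluorescence spectrometer, ex 485 nm / em 525 nm. Tested over a range of concentrations up to 100 µg/ml.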

Assay [3] relates to Candida albicans. Description: Fungicidal activity against Candida albicans CAI4. The assay is classed as functional. Put shortly:
as §1

For assay [4], the system named is Candida albicans. Description: Induction of endogenous ROS accumulation in Candida albicans CAI4 at 100 ug/ml after 3 hrs by 2',7'-dichlorofluorescein diacetate staining. The assay is classed as functional, organism-based. An outline of the steps:
as §2

Converted amounts (≈) assume the structure as drawn. The source made the active and inactive calls.

One may read the MFC as the smallest concentration meeting the test's criterion for killing the fungus.

Regarding `CCCCCCCCCCCC[C@@H](O)[C@@H](N)CO`, the MFC in the assay with Candida albicans [1] worked out at 10 µg/mL; with Nakaseomyces glabratus it was 0.5 µg/mL (≈ 1.93 µM); in the assay on Candida albicans [3], 0.5 µg/mL (≈ 1.93 µM). The outcome in the assay with Candida albicans [2] was Active.

`CCCCCC[C@@H](O)[C@@H](N)CO`: the outcome in the assay with Candida albicans [4] was inactive. In addition, the MFC with Nakaseomyces glabratus and against Candida albicans [3] was above 100 µg/mL each time.

In the case of `CC[C@@H](O)[C@@H](N)CO`, the result with Candida albicans [4] was inactive. The MFC against Nakaseomyces glabratus and with Candida albicans [3] was above 100 µg/mL throughout.

For the compound `CCCCCCCCCCCCCCC[C@@H](O)[C@@H](N)CO` [DIHYDROSPINGOSINE], the MFC in the assay on Candida albicans [1] worked out at 5 µg/mL; against Nakaseomyces glabratus it was 1 µg/mL (≈ 3.32 µM); in the assay on Candida albicans [3], 5 µg/mL (≈ 16.6 µM). Moreover, the result with Candida albicans [2] was Active.

As to `CCCCCCCCC[C@@H](O)[C@@H](N)CO`, the results for the MFC in the assay with Candida albicans [1], against Nakaseomyces glabratus and against Candida albicans [3] were above 25 µg/mL, 10 µg/mL (≈ 46 µM) and 10 µg/mL (≈ 46 µM), respectively. For the same compound, the outcome in the assay on Candida albicans [2] was Active.

Consider `CCCCCCCCCCCCCC[C@@H](O)[C@@H](N)CO`, for which the MFC in the assay with Candida albicans [1] is 2 µg/mL; in the assay with Nakaseomyces glabratus, 0.5 µg/mL (≈ 1.74 µM); against Candida albicans [3], 0.5 µg/mL (≈ 1.74 µM). In the assay with Candida albicans [2], the outcome was Active.

For `CCCCCCCCCCCCCC[C@@H](O)[C@@H](O)[C@@H](N)CO` [PHYTOSPHINGOSINE], the MFC in the assay on Candida albicans [1] turned out to be 1 µg/mL; in the assay on Nakaseomyces glabratus, 1 µg/mL (≈ 3.15 µM); in the assay with Candida albicans [3] it was 1 µg/mL (≈ 3.15 µM). The result in the assay on Candida albicans [2] was Active.

For the origin of these results see ChEMBL document CHEMBL1157441, “Fungicidal activity of truncated analogues of dihydrosphingosine” (2008).
